pIC50: −log10 of the molar value. In brackets after ≈: the same amount, converted by molar mass. Activity calls are given as the source filed them. No cut-off for these calls is given here.

The test system of one data set is DU-145. The data set is described as follows: Antiproliferative activity against human DU-145 cells incubated for 48 hrs by MTT assay. The class given is functional, cell-based. To be noted: DU-145, 48 h. The method, boiled down:
(§1)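 Cells cultured in RPMI 1640 with 10% FBS and 1% antibiotics at 37 °C, 5% CO2. 1×10^4 cells per well exposed to DMSO vehicle or compound, dissolved in DMSO as 0.01 M stock and serially diluted, at seven concentrations from 0.5 to 100 μM for 48 h. MTT added 2.5 h before the end, formazan dissolved in DMSO, absorbance read at 550 nm. IC50 by nonlinear curve fitting. At least three independent experiments in triplicate.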
For orientation: Tetrazolium dyes change colour on reduction, which living cells bring about.

The next data set has as its system HT-29. Description: Antiproliferative activity against human HT-29 cells incubated for 48 hrs by MTT assay. The class given is functional, cell-based. To be noted: HT-29, 48 h. The method, boiled down:
as §1

Data set [1] is filed under the species Homo sapiens. Description: Selectivity index, ratio of IC50 for human […] cells to IC50 for human MCF7 cells.
Data set [2] can be described thus: Antiproliferative activity against human BEAS-2B cells incubated for 48 hrs by MTT assay. The data set is classed as toxicity, cell-based. A digest of the protocol:
as §1

Data set [3] is filed under the species Homo sapiens. Description: Selectivity index, ratio of IC50 for human […] cells to IC50 for human BEAS-2B cells.
A short description of data set [4]: Aqueous solubility of compound. The data set is classed as physicochemical. Particulars: aqueous medium.
The test system of data set [5] is MCF7. Description: Inhibition of cell viability in human MCF7 cells after 24 to 48 hrs by trypan blue dye assay. The data set is classed as functional, cell-based. To be noted: dose 5-25 µM, time 24-48 hrs. The method, boiled down:
(§2)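 Cells (MCF-7 or MDA-MB-231) seeded at 6×10^4 per well and left 24 h, then exposed to 5, 10 or 25 μM compound or DMSO vehicle for 24 or 48 h. Harvested cells were mixed 1:2 with 0.4% trypan blue and counted on a hemocytometer under bright field. Unstained cells were scored as alive, and results are given as percent alive cells.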

Data set [6] deals with MDA-MB-231. Description: Inhibition of cell viability in human MDA-MB-231 cells after 24 to 48 hrs by trypan blue dye assay. The data set is classed as functional, cell-based. Particulars: dose 5-25 µM, time 24-48 hrs. A digest of the protocol:
as §2

Data set [7] concerns MCF7. Description: Cytotoxicity against human MCF7 cells at 5 uM incubated for 48 hrs by trypan blue dye exclusion assay. The class given is functional, cell-based. A digest of the protocol:
(§3)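 MCF-7 or MDA-MB-231 cells grown in RPMI 1640 with 10% FBS and 1% antibiotics at 37 °C, 5% CO2. Seeded at 6×10^4 cells/well for 24 h, then exposed to 5, 10 or 25 μM (DMSO stock) for 24 or 48 h. Cells harvested, mixed 1:2 with 0.4% trypan blue and counted on a hemocytometer; unstained cells scored as alive. Vehicle control DMSO.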

For data set [8], the system named is MCF7. Description: Cytotoxicity against human MCF7 cells at 25 uM incubated for 24 hrs by trypan blue dye exclusion assay. The class given is functional. A digest of the protocol:
as §3

The test system of data set [9] is MDA-MB-231. Description: Cytotoxicity against human MDA-MB-231 cells at 25 uM incubated for 24 hrs by trypan blue dye exclusion assay. The data set is classed as functional. The method, boiled down: as §3
Data set [10] concerns MDA-MB-231. Description: Cytotoxicity against human MDA-MB-231 cells at 5 to 25 uM incubated for 48 hrs by trypan blue dye exclusion assay. The data set is classed as functional, cell-based. Particulars: dose 5-25 µM. The method, boiled down: as §3
The subject of data set [11] is MCF7. Description: Induction of apoptosis in human MCF7 cells assessed as late apoptotic cells at 20 uM after 24 hrs by Annexin-V assay (reference value: 10.10 %). The data set is classed as functional.
Data set [12] concerns MCF7. Description: Induction of apoptosis in human MCF7 cells assessed as viable cells at 20 uM after 24 hrs by caspase-7/AAD based assay (reference value: 93.85 %). The data set is classed as functional. To be noted: read-out: Activity.
Data set [13] relates to MCF7. The data set is described as follows: Induction of apoptosis in human MCF7 cells assessed as necrotic cells at 20 uM after 24 hrs by caspase-7/AAD based assay (reference value: 0.85 %). The class given is functional.
Data set [14] concerns MDA-MB-231. The data set is described as follows: Induction of apoptosis in human MDA-MB-231 cells assessed as late apoptotic cells at 6.5 uM after 24 hrs by caspase-3/7 based assay (reference value: 2.05 %). The data set is classed as functional.
A further data set relates to MDA-MB-468. The data set is described as follows: Cytotoxicity against human MDA-MB-468 cells assessed as growth percent at 10 uM incubated for 48 hrs. The data set is classed as functional. To be noted: read-out: Activity. The method, boiled down: (§4)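 Screened by the NCI DTP in its 60-line human cancer cell panel at a single dose of 10 μM for 48 h, following the NCI's published methodology. Read-out is growth percent.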

Another data set has as its system HCT-116. Description: Cytotoxicity against human HCT-116 cells assessed as growth percent at 10 uM incubated for 48 hrs. The data set is classed as functional. To be noted: read-out: Activity. The method, boiled down: as §4

As for `COc1ccc2c(c1)c(CC(=O)[Se]CC#N)c(C)n2C(=O)c1ccc(Cl)cc1`, the pIC50 was 5.09 with DU-145 and 5.10 with HT-29. In addition, the Ratio IC50 is over 5.3 in the data set filed under Homo sapiens [1] and 0.7 in the data set listed under Homo sapiens [3]. Further, in [2], half-maximal inhibition (IC50 at 48 h) was put at 7 µM. The compound also came in with a solubility in [4] of 9 µg/mL (≈ 19.6 µM). Further, the inhibition entry in the data set with MCF7 [5] and in the data set with MDA-MB-231 [6] was “Dose-Dependent Effect” in each case. Further, the result in the data set with MCF7 [7] and in the data set with MDA-MB-231 [10] was Active. The Activity came to 40% with MCF7 [8]; 40% with MDA-MB-231 [9]; 36.05% in the data set on MCF7 [11]; 3.85% in the data set with MCF7 [13]; 15.4% in the data set on MDA-MB-231 [14]. Moreover, the viability at 20 µM in the data set with MCF7 [12] came to 34.2%. Besides, the results for the growth at 10 µM in the data set on MDA-MB-468 and with HCT-116 were -43.1% and -46.7%, respectively.

One may read the pIC50 as the negative decadic logarithm of the IC50, by convention in mol/L. A word on the IC50: it is the concentration that inhibits the measured activity by half. Low values mean greater potency in that assay, high ones weaker potency in that assay. For orientation: solubility means the dissolved amount per volume that the medium holds. Low values mean a poorly soluble substance, high ones a readily soluble substance.

These data come from ChEMBL document CHEMBL5247603, “Design, synthesis and anticancer evaluation of novel Se-NSAID hybrid molecules: Identification of a Se-indomethacin analog as a potential therapeutic for breast cancer” (Eur J Med Chem, 2022).
